# Screens from PubChem.
# Pf gametocyte: late stage P. falciparum gametocyte viability inhibitors, primary screen, ATP luminescence, HTS. inhibition, % at 10.9 µM. 0.065% of 150,000 active. P. falciparum stage V gametocytes, 24 h. AID 743093, 2013;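 active = inhibition above the mean plus 3 SD of compounds within the control limits, set per campaign, cut at about 38% in these data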;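 also: 0% = DMSO wells and 100% = medium only without gametocytes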
# Wee1 stabilizer: Wee1 degradation inhibitors, primary screen, cell-based, HeLa, Wee1K328M-luciferase, luminescence; HeLa Luc-Wee1K328M stability; 100% = proteasome inhibitor MG132 effect; reporter increase, % at 5 µM; Wee1-like protein kinase (Homo sapiens), P30291; 1.2% of 220,000 active;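 active = activation above the mean of all tested compounds plus 3 SD, set per screening run, cut at about 8.8% in these data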;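 also: cells exposed to compound for 20 h before luminescence read; 0% = DMSO alone and 100% = MG132 at 30 µM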
# Target sequence (P30291 whole entry K328M): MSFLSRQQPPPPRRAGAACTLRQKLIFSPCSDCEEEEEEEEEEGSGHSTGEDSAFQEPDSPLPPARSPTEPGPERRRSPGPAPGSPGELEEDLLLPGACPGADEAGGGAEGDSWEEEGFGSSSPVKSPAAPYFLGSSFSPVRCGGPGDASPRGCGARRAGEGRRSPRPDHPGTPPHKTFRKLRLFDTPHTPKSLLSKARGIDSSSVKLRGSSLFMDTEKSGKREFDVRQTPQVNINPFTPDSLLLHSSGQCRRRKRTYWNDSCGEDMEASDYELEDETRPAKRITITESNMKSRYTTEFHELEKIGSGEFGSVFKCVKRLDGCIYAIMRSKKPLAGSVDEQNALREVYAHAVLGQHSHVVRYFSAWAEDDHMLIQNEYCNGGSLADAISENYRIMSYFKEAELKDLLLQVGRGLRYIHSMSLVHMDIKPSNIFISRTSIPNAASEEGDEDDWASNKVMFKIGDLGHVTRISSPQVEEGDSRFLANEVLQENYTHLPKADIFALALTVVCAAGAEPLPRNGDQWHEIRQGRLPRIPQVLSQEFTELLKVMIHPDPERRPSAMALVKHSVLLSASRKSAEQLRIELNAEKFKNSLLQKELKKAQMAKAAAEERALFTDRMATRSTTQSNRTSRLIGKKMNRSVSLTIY
# Mdm2 ligase inh: MDM2-luciferase reporter signal enhancers, primary screen, MDM2 E3 ligase inhibitor project, cell-based, luminescence, 1536-well. E3 ubiquitin-protein ligase Mdm2 (Homo sapiens), Q00987. cell-based MDM2 ubiquitination luciferase reporter, 2 h; 0 = plate control, 100 = twice control, blank-subtracted. signal enhancement, % at 5 µM. 0.11% of 210,000 active. AID 1230, 2008;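 active = signal enhancement of 30% or more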;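 also: luminescence tracks abundance of the self-degrading MDM2-luciferase fusion protein; higher signal means inhibition of MDM2 E3 ligase activity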
#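 Material: stable MDM2–luciferase fusion reporter cells / Quantity: 2000 cells/well / Dosing: single 5 µM compound dose, 0.2% final DMSO / Buffer or medium: DMEM / Schedule: 4 h cell settling then 2 h compound exposure, 37 °C / Detection: luminescence with SteadyLite reagent, 15 min at room temperature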
# Hsp70 act: Hsp70 transcriptional activators, primary screen, cell-based, HeLa, Hsp70 promoter luciferase, luminescence, 10 µM. HeLa Hsp70 promoter luciferase reporter; scaled: vehicle 0, proteasome-inhibitor control 100%. 0.04% of 200,000 active. activation, % at 10 µM;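 active = activation above the mean across all tested compounds plus 3 SD, cutoff set per campaign, cut at about 5.5% in these data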;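 also: 100% = MG132 at 30 µM as the positive control and 0% = DMSO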
# Active calls of the source: *; · = no result given. The list is not random: actives were taken first. Their share in the collection is about 1.3%.
SMILES,Pf gametocyte,Wee1 stabilizer,Mdm2 ligase inh,Hsp70 act
COc1ccc(-c2nc(CC(=O)O)cs2)cc1,8,1,-15,0
CC1CCc2c(C(=O)NCc3ccccn3)csc2C1 (centres undefined),-11,9.0*,-22,0
NC(=O)CCS(=O)(=O)c1ccc(Cl)cc1,-14,10*,-2,0
C/C(=N/NC(=O)c1ccc(O)cc1)c1cccc([N+](=O)[O-])c1,23,2,-5,0
CS(=O)(=O)N(Cc1ccc(C(=O)NN=C2CCCCCC2)cc1)c1ccccc1,-1,1,-7,0
O=C(Cn1c(NCCCO)nc2ccccc21)c1ccc(F)cc1,14,·,·,·
CCOC(=O)c1c(NC(=S)Nc2ccccc2)sc2c1CCN(CC)C2,·,-3,51*,-1
CCN(CC(=O)NCc1ccccc1Cl)CC(=O)Nc1c(F)cccc1F,-22,9.5*,-16,·
COc1cc(Br)cc(CNc2ccc(F)c([N+](=O)[O-])c2)c1O,-9,1,-2,0
Cc1nc2ccc(NC(=S)N3CCN(c4ccccn4)CC3)cc2nc1C,-12,9.0*,-12,0
CC(=O)NC1C(=O)N=C(SCc2ccccc2)NC1=O (centres undefined),34,0,-9,0
COc1ccccc1N(CC(=O)Nc1c(C)n(C)n(-c2ccccc2)c1=O)S(=O)(=O)c1ccc(C)cc1,-17,-2,19,0
CCCCC(=O)NCc1ccccc1Cl,15,-1,-6,0
CCCn1c(C(O)c2ccc(OC)c(OC)c2)nc2ccccc21 (centres undefined),-6,·,·,·
O=C(Nc1ccccc1)C1COc2ccccc2O1 (centres undefined),8,·,·,·
N/C(CSc1ccc(Cl)cc1)=N\NC(=O)c1ccncc1,-12,-1,-11,0
O=C(COC(=O)c1ccccc1C(=O)c1ccc(Cl)c([N+](=O)[O-])c1)NC1CCCCCC1,29,3,33*,0
CO[C@@]1(NC(=O)Cc2cccs2)C(=O)N2C(C(=O)O)=C(COC(N)=O)CS[C@@H]21,·,10*,·,0
CCN(CC)C1CC(=O)N(c2cccc(C)c2)C1=O (centres undefined),·,10.0*,-15,0
Cc1cccc2c(N)c3c(nc12)CCCC3 (tested in a mixture with another compound),43*,-4,-6,0
Cc1cc(C(=O)N/N=C/c2ccc(-c3cccc(Br)c3)o2)n[nH]1,30,10*,-5,·
S=C(Nc1ccc(Cl)c(Cl)c1)N1CCN(c2ccccn2)CC1,3,·,·,·
O=C(Nc1nc(-c2ccccn2)cs1)c1ccc(Cl)s1,·,10.0*,-2,0
O=C1CCCC(=O)C1CS(=O)(=O)c1ccccc1,39*,4,-22,0
COc1ccc(-c2nc(CC(=O)O)cs2)cc1OC,10,23*,-9,-1
SMILES,Pf gametocyte,Wee1 stabilizer,Mdm2 ligase inh,Hsp70 act
C(=N\NC1=Nc2cccc3cccc1c23)/c1ccccn1,11,2,-18,0
CCOC(=O)Cc1c(C)nc2c(-c3cccc(Br)c3)cnn2c1C,-7,10*,4,0
O=C(O)CC/C(=N\NC(=O)c1ccccc1Br)c1ccccc1,-8,-2,12,0
Cc1ccccc1C(=O)Nc1ccc(N2CCCC2)cc1,·,10*,-4,0
CN1CCN(c2ccc(NC(=O)CSc3ccccc3)cc2F)CC1,4,9.8*,-11,0
CCN(CC)CCNC(=O)c1ccccn1,13,16*,-4,0
Cc1ccc(C)c(C(=O)COC(=O)c2cccc(N3C(=O)c4c(C)nc5ccccc5c4C3=O)c2)c1,·,9.0*,-29,0
COC(=O)c1ccc(C(=O)OC)c(NC(=S)N2CCCC(C)C2)c1 (centres undefined),1,-1,21,0
O=C(N/N=C/c1ccc(-c2cccc([N+](=O)[O-])c2)o1)c1ccc([N+](=O)[O-])cc1,-40,9.2*,-13,0
Cc1cc(C(=O)CSc2cccc[n+]2[O-])c(C)n1-c1ccc(Br)cc1,·,9.6*,0,0
COc1ccc(CNC(=O)c2ccc(=O)oc2)cc1OC,·,9.4*,-9,0
O=S(=O)(c1ccccc1)N1CCN(c2nnc(-c3ccccc3)c3ccccc23)CC1,8,9.5*,-16,·
CCOc1ccc(N(CC(=O)Nc2c(C)n(C)n(-c3ccccc3)c2=O)S(=O)(=O)c2ccccc2)cc1,-18,11*,-1,1
CCOC(=O)c1c(NC(=O)Nc2ccc(C)cc2)sc2c1CCN(C)C2,-16,10*,-14,·
CCC(c1nnnn1Cc1ccc(OC)cc1)N(CCCO)Cc1cc2cc3c(cc2[nH]c1=O)OCO3 (centres undefined),4,9.2*,·,0
CC(C)C(c1nnnn1Cc1ccccc1)N(CCCO)Cc1cc2cc3c(cc2[nH]c1=O)OCO3 (centres undefined),22,-3,4,0
CC(C)CC(C(=O)OCC(=O)Nc1ncc(Cl)cc1Cl)N1C(=O)c2ccccc2C1=O (centres undefined),23,11*,-5,0
CSc1ccccc1C(=O)NC1CCCC1,·,8.9*,-10,0
N#Cc1ccc(CSC2=NCCN2)cc1,-5,9.8*,29,0
CCOC(=O)CN1C(=O)S/C(=C/c2cccc([N+](=O)[O-])c2O)C1=O,24,10*,-20,0
COc1ccc(-c2csc(NC(=O)C3CCCCN3S(=O)(=O)c3ccccc3)n2)cc1 (centres undefined),·,10*,-4,0
CCN1CCN(CCc2nc3cc([N+](=O)[O-])ccc3n2C)CC1,6,9.3*,-5,·
Cn1c(CCN2CCCCC2)nc2cc([N+](=O)[O-])ccc21,·,-2,-19,0
Cn1c(=O)c2c(nc(Sc3ncnn3CC(=O)NC(C)(C)C)n2C)n(C)c1=O,14,10*,-9,0
O=C(O[C@@H]1OC2COC(=O)c3cc(O)c(O)c(O)c3-c3c(cc(O)c(O)c3O)C(=O)O[C@@H]([C@H]1O)[C@@H]2O)c1cc(O)c(O)c(O)c1,·,9.7*,·,0
SMILES,Pf gametocyte,Wee1 stabilizer,Mdm2 ligase inh,Hsp70 act
Cc1ccc(N2CC(O)=C(c3nc4ccccc4c(=O)[nH]3)C2=N)cc1C,2,1,-5,0
COc1ccc(NC(=O)CSc2nnc(-c3cccnc3)n2C)cc1,0,-1,-11,·
CN1CCN(C2CCN(c3cccc(Cl)c3)CC2)CC1CCO (centres undefined),10,·,·,·
COc1ccc(-c2cc(-c3ccc(Cl)cc3)c(C#N)c(SCC(=O)O)n2)cc1,-11,·,·,·
CCc1nnc(NS(=O)(=O)c2ccc(NC(=S)NC(=O)/C=C/c3ccc(OC)cc3)cc2)s1,-15,2,-12,0
CC(=O)Nc1cccc(/C(C)=N/NC(=O)c2ccc(O)cc2)c1,30,10*,-11,0
